Source: ChEMBL document CHEMBL3286113, “New potent antibacterial oxazolidinone (MRX-I) with an improved class safety profile” (J Med Chem, 2014)
Converted amounts (≈) assume the structure as drawn.

Key:
Staphylococcus aureus [1] = assay: Antibacterial activity against Staphylococcus aureus in po dosed mouse septicemia model; assay type: functional
[2] = target: T1, Amine oxidase [flavin-containing] A (Homo sapiens, UniProt P21397); assay: Inhibition of human recombinant MAO-A expressed in yeast after 1 hr by luciferin-based luminescence assay
T1 sequence (P21397 whole entry): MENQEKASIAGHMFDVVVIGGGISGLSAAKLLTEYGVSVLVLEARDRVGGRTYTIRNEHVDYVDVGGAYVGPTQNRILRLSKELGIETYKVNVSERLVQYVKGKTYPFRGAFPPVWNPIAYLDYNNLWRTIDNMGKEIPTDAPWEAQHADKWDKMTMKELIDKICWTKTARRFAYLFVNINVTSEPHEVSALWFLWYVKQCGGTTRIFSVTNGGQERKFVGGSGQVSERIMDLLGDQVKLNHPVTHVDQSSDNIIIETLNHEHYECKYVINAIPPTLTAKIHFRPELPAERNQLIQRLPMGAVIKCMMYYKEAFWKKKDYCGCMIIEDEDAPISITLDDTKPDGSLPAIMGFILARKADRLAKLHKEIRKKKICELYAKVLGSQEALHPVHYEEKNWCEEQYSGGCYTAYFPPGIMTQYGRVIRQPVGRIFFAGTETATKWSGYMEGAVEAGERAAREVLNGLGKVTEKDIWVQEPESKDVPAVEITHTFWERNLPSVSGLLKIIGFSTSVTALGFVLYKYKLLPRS

Staphylococcus aureus [3] = assay: Antibacterial activity against methicillin-resistant Staphylococcus aureus SAU1009; assay type: functional
Outline: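 MIC against MRSA strain SAU1009.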

Staphylococcus aureus [4] = assay: Antibacterial activity against Staphylococcus aureus by agar dilution method; assay type: functional
Outline: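 MIC determined by agar dilution across S. aureus/MRSA isolates; MIC90 is the concentration inhibiting 90% of strains tested.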

Row | SMILES | ED50 (Staphylococcus aureus [1]) [mg/kg] | IC50 [2] [µM] | MIC (Staphylococcus aureus [3]) [µg/mL] | MIC90 (Staphylococcus aureus [4]) [µg/mL]
1 | COC(=O)NC[C@H]1CN(c2cc(F)c(N3C=CC(=O)CC3)c(F)c2F)C(=O)O1 | 6.3 | 61.1 | 2 (≈ 5.01 µM) | –
2 | O=C1C=CN(c2c(F)cc(N3C[C@H](Cn4ccnn4)OC3=O)c(F)c2F)CC1 | 10 | > 254 | 1 (≈ 2.54 µM) | –
3 | O=C1C=CN(c2ccc(N3C[C@H](COc4ccon4)OC3=O)c(F)c2F)CC1 | > 20 | – | 4 (≈ 10.2 µM) | –
4 | CC(=O)NC[C@H]1CN(c2cc(F)c(N3CCOCC3)c(F)c2F)C(=O)O1 | – | – | – | 4 (≈ 10.7 µM)
